Assay results from different studies.
Protocols differ between the studies behind these lines.
Cell line: UACC-257
Effect on: cell growth or viability

NC(=O)c1cc(Cl)ccc1NC(=O)COc1ccccc1  GI50: > 100000 nM
O=C1NC(=NCc2cccs2)S/C1=C\c1ccc2ncccc2c1  IC50: > 10000 nM
O=C1Nc2ccccc2C1=NNc1nnc2n1N=C(c1ccccc1)CS2  inhibition (SRB; 10 µM): 11%
COc1ccc(C(=O)/C=C/c2cc3c(cc2Br)OCO3)cc1S(N)(=O)=O  inhibition (SRB; 10 µM): 36%
COc1ccc(C2=Nn3c(NN=C4C(=O)Nc5ccc(Cl)cc54)nnc3SC2)cc1  inhibition (SRB; 10 µM): 27%
COc1ccc(-c2ccc(-c3ccc(C(=N)N)nc3)s2)cc1Cl  GI50 (SRB): 1880 nM
COc1ccc(C(=O)/C=C/c2cccc(Cl)c2Cl)cc1S(N)(=O)=O  inhibition (SRB; 10 µM): 65%
O=C1NCCc2[nH]c(-c3ccncc3)cc21  IC50: > 10000 nM
COc1cc(-c2ccc(-c3ccc(C(=N)N)nc3)s2)cc(OC)c1OC  GI50 (SRB): 2150 nM
